Calls of active or inactive are those of the source. The rule behind the calls is not given here.
Legend:
[1] = Growth inhibition of human OVCAR8 cells; format: functional; details: OVCAR-8
Summary of the method: (§1)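 NCI 60-human-cancer-cell-line panel, five-dose screen after a preliminary screen. GI50 is the molar concentration giving 50% growth inhibition.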

[2] = Growth inhibition of human OVCAR4 cells; format: functional; details: OVCAR-4; summary of the method: as §1
IGROV-1 = assay: Growth inhibition of human IGROV1 cells; format: functional; summary of the method: as §1
[3] = Growth inhibition of human OVCAR3 cells; format: functional; details: OVCAR-3; summary of the method: as §1
[4] = Growth inhibition of human UACC257 cells; format: functional; details: UACC-257
Summary of the method: (§2)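 NCI 60-cell-line panel, five-dose screen; GI50 is the molar concentration giving 50% growth inhibition.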

[5] = Growth inhibition of human UACC62 cells; format: functional; details: UACC-62; summary of the method: as §2
SK-MEL-5 = assay: Growth inhibition of human SK-MEL-5 cells; format: functional; summary of the method: as §1
SK-MEL-2 = assay: Growth inhibition of human SK-MEL-2 cells; format: functional; summary of the method: as §1
SK-MEL-28 = assay: Growth inhibition of human SK-MEL-28 cells; format: functional; summary of the method: as §1
M14 = assay: Growth inhibition of human M14 cells; format: functional; summary of the method: as §1
MDA-MB-435 = assay: Growth inhibition of human MDA-MB-435 cells; format: functional; summary of the method: as §1
Malme-3M = assay: Growth inhibition of human MALME-3M cells; format: functional; summary of the method: as §1
U-251 = assay: Growth inhibition of human U251 cells; format: functional; summary of the method: as §2
[6] = Growth inhibition of human LOXIMVI cells; format: functional; details: LOX IMVI; summary of the method: as §1
SNB-75 = assay: Growth inhibition of human SNB75 cells; format: functional; summary of the method: as §2
SNB-19 = assay: Growth inhibition of human SNB19 cells; format: functional; summary of the method: as §2
[7] = Growth inhibition of human SF539 cells; format: functional; details: SF-539; summary of the method: as §1
[8] = Growth inhibition of human SF295 cells; format: functional; details: SF-295; summary of the method: as §1
SW-620 = assay: Growth inhibition of human SW620 cells; format: functional; summary of the method: as §2
SF-268 = assay: Growth inhibition of human SF268 cells; format: functional; summary of the method: as §1
HT-29 = assay: Growth inhibition of human HT-29 cells; format: functional; summary of the method: as §1
KM12 = assay: Growth inhibition of human KM12 cells; format: functional; summary of the method: as §1
[9] = Growth inhibition of human HCT15 cells; format: functional; details: HCT-15; summary of the method: as §1
[10] = Growth inhibition of human HCC2998 cells; format: functional; details: HCC 2998; summary of the method: as §1
HCT-116 = assay: Growth inhibition of human HCT116 cells; format: functional; summary of the method: as §1
COLO 205 = assay: Growth inhibition of human COLO205 cells; format: functional; summary of the method: as §1
NCI-H460 = assay: Growth inhibition of human NCI-H460 cells; format: functional; summary of the method: as §1
NCI-H522 = assay: Growth inhibition of human NCI-H522 cells; format: functional; summary of the method: as §1
NCI-H322M = assay: Growth inhibition of human NCI-H322M cells; format: functional; summary of the method: as §1
NCI-H226 = assay: Growth inhibition of human NCI-H226 cells; format: functional; summary of the method: as §1
NCI-H23 = assay: Growth inhibition of human NCI-H23 cells; format: functional; summary of the method: as §1
[11] = Growth inhibition of human HOP92 cells; format: functional; details: HOP-92; summary of the method: as §1
[12] = Growth inhibition of human EKVX cells; format: functional; summary of the method: as §1
HOP-62 = assay: Growth inhibition of human HOP62 cells; format: functional; summary of the method: as §1
SR = assay: Growth inhibition of human SR cells; format: functional; summary of the method: as §2
A549 = assay: Growth inhibition of human A549 cells; format: functional; summary of the method: as §1
RPMI-8226 = assay: Growth inhibition of human RPMI8226 cells; format: functional; summary of the method: as §1
K562 = assay: Growth inhibition of human K562 cells; format: functional; summary of the method: as §1
[13] = Growth inhibition of human MOLT4 cells; format: functional; details: MOLT-4; summary of the method: as §1
HL-60(TB) = assay: Growth inhibition of human HL-60(TB) cells; format: functional; summary of the method: as §1
CCRF-CEM = assay: Growth inhibition of human CCRF-CEM cells; format: functional; summary of the method: as §1
T47D = assay: Growth inhibition of human T47D cells; format: functional; summary of the method: as §2
[14] = Growth inhibition of human Hs578T cells; format: functional; details: Hs-578T; summary of the method: as §1
[15] = Growth inhibition of human BT549 cells; format: functional; details: BT-549; summary of the method: as §1
MDA-MB-231 = assay: Growth inhibition of human MDA-MB-231 cells; format: functional; summary of the method: as §1
DU-145 = assay: Growth inhibition of human DU145 cells; format: functional; summary of the method: as §1
MCF7 = assay: Growth inhibition of human MCF7 cells; format: functional; summary of the method: as §1
[16] = Growth inhibition of human UO31 cells; format: functional; details: UO-31; summary of the method: as §2
PC-3 [17] = assay: Growth inhibition of human PC3 cells; format: functional; summary of the method: as §1
TK-10 = assay: Growth inhibition of human TK10 cells; format: functional; summary of the method: as §2
[18] = Growth inhibition of human RXF393 cells; format: functional; details: RXF 393; summary of the method: as §1
SN12C = assay: Growth inhibition of human SN12C cells; format: functional; summary of the method: as §2
ACHN = assay: Growth inhibition of human ACHN cells; format: functional; summary of the method: as §1
CAKI-1 = assay: Growth inhibition of human Caki1 cells; format: functional; summary of the method: as §1
A498 = assay: Growth inhibition of human A498 cells; format: functional; summary of the method: as §1
SK-OV-3 = assay: Growth inhibition of human SKOV3 cells; format: functional; summary of the method: as §2
786-0 = assay: Growth inhibition of human 786-0 cells; format: functional; summary of the method: as §1
[19] = Growth inhibition of human NCI-ADR-RES cells; format: functional; summary of the method: as §1
[20] = Growth inhibition of human OVCAR5 cells; format: functional; details: OVCAR-5; summary of the method: as §1
PC-3 [21] = assay: Induction of beta tubulin de-stabilization in human PC3 cells at 10 nM after 24 hrs by DAPI-staining based immunofluorescence assay; format: cell-based
Summary of the method: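 PC3 cells were treated for 24 hours with the test agent at 1, 10 or 100 nM, or with 10 nM docetaxel or vinblastine as stabilizing and destabilizing references. Cells were immunostained for beta-tubulin (green) with DAPI nuclear counterstain (blue) and the microtubule staining pattern imaged.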

LLC-PK1 [22] = assay: Resistance factor, ratio of GI50 for pig LLC-PK1 cells expressing MDR1 to GI50 for pig LLC-PK1 cells; parameters: species or system Sus scrofa
Summary of the method: (§3)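 Porcine epithelial L-MDR1 (P-gp expressing) cells and their non-expressing parent line were exposed to compound for 72 h. Viability was read with AlamarBlue dye and GI50 derived. P-gp expression was verified by Western blot with β-actin as loading control. The resistance ratio compares GI50 in MDR1 versus parent cells.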

LLC-PK1 [23] = assay: Growth inhibition of pig LLC-PK1 cells expressing MDR1 by Alamar Blue assay; format: functional; details: Sus scrofa; summary of the method: as §3
[24] = Growth inhibition of pig LLC-PK1 cells by Alamar Blue assay; format: cell-based, Sus scrofa
Summary of the method: (§4)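 Cell viability was read with AlamarBlue dye in 96-well format and GI50 values derived, to assess P-gp effects. Cells were P-gp-expressing NCI/ADR-Res ovarian cancer cells and L-MDR1 porcine epithelial cells, each with its non-expressing parent line. P-gp expression was confirmed by Western blot with β-actin as loading control. Resistance is the GI50 in the P-gp line over the GI50 in the parent line.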

OVCAR-8 = assay: Resistance factor, ratio of GI50 for P-gp expressing NCI-ADR-RES cells to GI50 for human OVCAR8 cells; format: functional; summary of the method: as §4
[25] = Growth inhibition of P-gp expressing human NCI-ADR-RES cells by Alamar Blue assay; format: functional
Summary of the method: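 72-h cytotoxicity in 96-well plates with AlamarBlue viability dye, giving GI50. Line 1 uses docetaxel-resistant PC3 prostate cells (PC3-DR), and line 2 uses NCI/ADR-Res ovarian cells. P-gp expression in both was confirmed by Western blot, with β-actin as the loading control.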

[26] = Growth inhibition of human OVCAR8 cells by Alamar Blue assay; format: functional; details: OVCAR-8; summary of the method: as §4
PC-3 [27] = assay: Growth inhibition of human PC3 cells after 72 hrs by Alamar Blue assay; format: functional; details: PC-3, 72 h
Summary of the method: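 PC3 prostate cancer cells and docetaxel-resistant PC3-DR cells were exposed to drug for 72 hours in 96-well format. Viability was read with AlamarBlue dye and GI50 derived. Resistance is the GI50 in PC3-DR over the GI50 in parental PC3.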

Tubulin (Homo sapiens) = Tubulin (Homo sapiens) (UniProt P68371+Q9H4B7+P0DPH7+P68366+Q13509+Q71U36+P04350+Q3ZCM7+P07437+P68363+Q9BQE3+Q6PEY2+Q13885+Q9BVA1+Q9BUF5); details: 5 uM

With `COc1ccc(/C(C#N)=C/c2cc3ccccc3s2)cc1OC` the GI50 [1] was 25.1 nM, the GI50 [2] was > 100 nM and the GI50 (IGROV-1) was 61.8 nM. The GI50 [3] was 22 nM, the GI50 [4] was > 100 nM and the GI50 [5] was 45.9 nM. The GI50 (SK-MEL-5) was 21 nM, the GI50 (SK-MEL-2) was > 100 nM and the GI50 (SK-MEL-28) was > 100 nM. For the same molecule, the GI50 (M14) was 61.1 nM, the GI50 (MDA-MB-435) was 10 nM and the GI50 (Malme-3M) was > 100 nM. It also gave a GI50 (U-251) of 64 nM, a GI50 [6] of 60.7 nM and a GI50 (SNB-75) of 13.7 nM. For the same molecule, the GI50 (SNB-19) was 44.4 nM, the GI50 [7] was 10.6 nM and the GI50 [8] was 10 nM. For the same molecule, the GI50 (SW-620) was 24.2 nM, the GI50 (SF-268) was 45.2 nM and the GI50 (HT-29) was 31.8 nM. It also gave a GI50 (KM12) of 10 nM, a GI50 [9] of 48.2 nM and a GI50 [10] of 66.5 nM. The GI50 (HCT-116) was 41.1 nM, the GI50 (COLO 205) was 36.1 nM and the GI50 (NCI-H460) was 35.4 nM. For the same molecule, the GI50 (NCI-H522) was 10 nM, the GI50 (NCI-H322M) was 31.5 nM and the GI50 (NCI-H226) was > 100 nM. The GI50 (NCI-H23) was 57.9 nM, the GI50 [11] was > 100 nM and the GI50 [12] was 90.8 nM. The GI50 (HOP-62) was 47 nM, the GI50 (SR) was 10 nM and the GI50 (A549) was 70 nM. It also gave a GI50 (RPMI-8226) of 29.8 nM, a GI50 (K562) of 35.4 nM and a GI50 [13] of 53.5 nM. For the same molecule, the GI50 (HL-60(TB)) was 22.2 nM, the GI50 (CCRF-CEM) was 28.6 nM and the GI50 (T47D) was > 100 nM. It also gave a GI50 [14] of 30 nM, a GI50 [15] of 28.3 nM and a GI50 (MDA-MB-231) of 26.9 nM. The GI50 (DU-145) was 36.6 nM, the GI50 (MCF7) was 47.8 nM and the GI50 [16] was 18.7 nM. It also gave a GI50 (PC-3 [17]) of 29.7 nM, a GI50 (TK-10) of 45.2 nM and a GI50 [18] of 90.9 nM. It also gave a GI50 (SN12C) of 13.6 nM, a GI50 (ACHN) of 85.4 nM and a GI50 (CAKI-1) of 82.7 nM. It also gave a GI50 (A498) of 26.6 nM, a GI50 (SK-OV-3) of 63.4 nM and a GI50 (786-0) of 33.7 nM. For the same molecule, the GI50 [19] was 10.5 nM and the GI50 [20] was 50 nM.

For `CC[C@]1(O)C[C@@H]2CN(CCc3c([nH]c4ccccc34)[C@@](C(=O)OC)(c3cc4c(cc3OC)N(C)[C@H]3[C@@](O)(C(=O)OC)[C@H](OC(C)=O)[C@]5(CC)C=CCN6CC[C@]43[C@@H]65)C2)C1` [VINBLASTINE], the Activity (PC-3 [21]) was “Active”, the RatioGI50 (LLC-PK1 [22]) was 58 and the GI50 (LLC-PK1 [23]) was 86.8 nM. The GI50 [24] was 1.5 nM, the RatioGI50 (OVCAR-8) was 500 and the GI50 [25] was 1400 nM. The GI50 [26] was 2.8 nM, the GI50 (PC-3 [27]) was 5.2 nM and the inhibition (Tubulin (Homo sapiens)) was “Active”.

Reference: ChEMBL document CHEMBL3217724, “Synthesis and evaluation of a series of benzothiophene acrylonitrile analogs as anticancer agents” (Medchemcomm, 2013)
